Experimental data of several laboratories.
Lines come from different studies, so protocols differ.
Target: Calcium-dependent protein kinase 1 (CDPK1, Plasmodium falciparum, UniProt P62344)

| Compound | assay | conditions | quantity | value |
| --- | --- | --- | --- | --- |
| Cc1nn(C)cc1-c1nc2c(N3CCN(Cc4ccc(Cl)cc4)CC3)c(Cl)cnc2[nH]1 | binding, competition with immobilised ligand | 1 µM | remaining binding | 100% |
| C=CC(=O)N1CCC(C(=O)NCC(=O)N2CCN(c3nc(-c4cnc(N)nc4C(F)F)nc(N4CCOCC4)n3)CC2)CC1 | binding, competition with immobilised ligand | 1 µM | remaining binding | 81% |
| CNC(=O)[C@@H]1CC[C@@H](n2c(-c3ccc4cnccc4c3)nc3ccc(C(=O)NCc4cccc(C(N)=O)c4)cc32)C1 | binding, competition with immobilised ligand | 1 µM | remaining binding | 99% |
| O=C(NCC1CCOCC1)c1n[nH]cc1NC(=O)c1c(F)cccc1F | binding, competition with immobilised ligand | 1 µM | remaining binding | 83% |
| Nc1ncc2c(n1)-c1c([nH]c3ccc(C#CC4CC4)cc13)CCCC2 | binding, competition with immobilised ligand | 1 µM | remaining binding | 79% |
| c1cncc(-c2cccc(Nc3nccc(NC4CCCCC4)n3)c2)c1 | binding, competition with immobilised ligand | 10 µM | remaining binding | 24% |
| N[C@@H]1CCN(c2nccc(-c3cnn4ncccc34)n2)C1 | binding | 1 µM | remaining binding | 91% |
| COc1cnc(Nc2cccc(S(N)(=O)=O)c2)nc1N1CCN(c2ccccc2)CC1 | binding, competition with immobilised ligand | 1 µM | remaining binding | 86% |
| O=C(Nc1c[nH]nc1C(=O)NC1CCNCC1)c1cc(F)cc(F)c1 | binding, competition with immobilised ligand | 1 µM | remaining binding | 89% |
| Cc1ccc(C(=O)Nc2ccc(CN3CCN(C)CC3)c(C(F)(F)F)c2)cc1C#Cc1cnc2cccnn12 | enzyme activity, inhibitor | 23.5 nM | remaining activity | 16% |
| C[C@@H]1CCN(c2nccc(-c3cnn4ncccc34)n2)C1 | binding | 1 µM | remaining binding | 85% |
| FC(F)(F)Oc1cccc(-c2cnc3ccc(-c4ccncc4)nn23)c1 | binding, competition with immobilised ligand | 5 µM | remaining binding | 4.5% |
| COc1ccnn2ncc(-c3ccnc(N(C)C)n3)c12 | binding | 1 µM | remaining binding | 81% |
| CCN1CCN(Cc2ccc(C(=O)Nc3ccc(C)c(Oc4ccc5c(c4)CC(=O)N5)c3)cc2C(F)(F)F)CC1 | binding, competition with immobilised ligand | 1 µM | remaining binding | 68% |
| Nc1ncnc2occ(-c3ccc(NC(=O)Nc4cc(C(F)(F)F)ccc4F)cc3)c12 | cell-free assay, inhibitor | 20 µM | remaining signal | 1.2% |
